# Assay results collected from several papers.
# Cell line: PC-3
# Effect on: cell growth or viability
Compound,assay,setting,IC50 [nM]
COc1cc2ncnc(Nc3ccc(F)c(Cl)c3)c2cc1NC(=O)N/N=C/c1cccn1CCCN1CCCCC1,MTT,72 h,1060
Cc1cc(C)cc(COc2cc3c(cc2OCc2cc(C)cc(C)c2)[C@H]2C[C@](O)(Cc4cn(Cc5ccc(S(C)(=O)=O)cc5)nn4)C[C@H](C)N2CC3)c1,MTT,,223
O=C(N/N=C/c1cccn1CCCN1CCCC1)Nc1cc2c(Nc3ccc(F)c(Cl)c3)ncnc2cc1O[C@H]1CCOC1,MTT,72 h,1820
Cc1cc(C)cc(COc2cc3c(cc2OCc2cc(C)cc(C)c2)[C@H]2C[C@](O)(Cc4cn(CCc5ccccc5)nn4)C[C@H](C)N2CC3)c1,MTT,,318
CN1CCN(CCCn2cccc2/C=N/NC(=O)Nc2cc3c(Nc4ccc(F)c(Cl)c4)ncnc3cc2O[C@H]2CCOC2)CC1,MTT,72 h,2060
O=C(/C=C/c1ccc2c(=O)n(CC3CCCC3)cnc2c1)NO,SRB,48 h,2490
O=C(N/N=C/c1cccn1CCCN1CCOCC1)Nc1cc2c(Nc3ccc(F)c(Cl)c3)ncnc2cc1O[C@H]1CCOC1,MTT,72 h,6320
Cc1cc(C)cc(COc2cc3c(cc2OCc2cc(C)cc(C)c2)[C@H]2C[C@](O)(Cc4cn(Cc5cnccn5)nn4)C[C@H](C)N2CC3)c1,MTT,,480
CN(C)CCn1cccc1/C=N/NC(=O)Nc1cc2c(Nc3ccc(F)c(Cl)c3)ncnc2cc1O[C@H]1CCOC1,MTT,72 h,3840
Cc1cc(C)cc(COc2cc3c(cc2OCc2cc(C)cc(C)c2)[C@H]2C[C@](O)(Cc4cn(Cc5ccc(C#N)cc5)nn4)C[C@H](C)N2CC3)c1,MTT,,371
COCCCOc1ccnc(COc2ccc(NC(=O)Nc3cccc(C(F)(F)F)c3)cc2)c1C,MTT,72 h,> 100000
CCCCCCCCCc1ccc(C(=O)Nc2cc(C)ccc2C(=O)OC)cc1,MTT,,> 120000
CCN(CC)CCCn1cccc1/C=N/NC(=O)Nc1cc2c(Nc3ccc(F)c(Cl)c3)ncnc2cc1O[C@H]1CCOC1,MTT,72 h,2240
c1ccc(CNCc2cc3c(-c4ccccc4)n[nH]c3c(Nc3ccccc3)n2)cc1,MTS,48 h,3900
COCCCOc1ccnc(COc2ccc(NC(=O)Nc3ccc(F)cc3)cc2)c1C,MTT,72 h,> 100000
COc1cccc2c1C(=O)c1c(O)c3c(c(O)c1C2=O)C[C@@](O)(C(=O)CO)C[C@@H]3O[C@H]1C[C@H](N)[C@H](O)[C@H](C)O1,MTT,72 h,2350
Cc1c(OCC(F)(F)F)ccnc1COc1ccc(NC(=O)Nc2ccc(F)cc2)cc1,MTT,72 h,60200
COc1ccc(/C=C/c2cc(C)no2)cc1,MTT,72 h,> 100000
C=CC(=O)Nc1ccc(CCn2cc(C[C@@]3(O)C[C@@H]4c5cc(OCc6cc(C)cc(C)c6)c(OCc6cc(C)cc(C)c6)cc5CCN4[C@@H](C)C3)nn2)cc1,MTT,,252
Cc1c(OCC(F)(F)F)ccnc1COc1ccc(NC(=O)Nc2cccc(C(F)(F)F)c2)cc1,MTT,72 h,> 100000
